Source: ChEMBL document CHEMBL1157184, “Hymenoic acid, a novel specific inhibitor of human DNA polymerase lambda from a fungus of Hymenochaetaceae sp” (Bioorg Med Chem, 2008)
Calls of active or inactive are those of the source. The calls are words filed in the database; no cut-off is given here.

How the values were obtained:
Homo sapiens [1] = species: Homo sapiens; experiment: Inhibition of human topoisomerase type 2 at 200 uM
Summary of the method: (§1)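 Each enzyme (0.05 U) was incubated with 200 μM compound. Activity was expressed as a percentage of the activity without compound (100%). Means ± SEM of four independent experiments.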

Homo sapiens [2] = species: Homo sapiens; experiment: Inhibition of human topoisomerase type 1 at 200 uM; summary of the method: as §1
Drosophila melanogaster = experiment: Inhibition of fruit fly DNA polymerase beta at 200 uM
Summary of the method: (§2)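 Compound dissolved in DMSO and sonicated 30 s, then held with each polymerase (final 0.05 U) in 50 mM Tris-HCl pH 7.5, 1 mM DTT, 50% glycerol, 0.1 mM EDTA at 0 °C for 10 min. Reaction with poly(dA)/oligo(dT)12-18 and dTTP ran 60 min at 37 °C (Taq at 74 °C). Activity relative to no-compound control; means ± SEM, four independent experiments.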

Oryza sativa = experiment: Inhibition of rice DNA polymerase lambda at 200 uM; summary of the method: as §2
Homo sapiens [3] = species: Homo sapiens; experiment: Inhibition of human DNA polymerase epsilon at 200 uM; summary of the method: as §2
[4] = target: T1, DNA polymerase lambda (Homo sapiens) (UniProt Q9UGP5); experiment: Inhibition of human DNA polymerase lambda at 200 uM; summary of the method: as §2
T1 sequence (whole entry): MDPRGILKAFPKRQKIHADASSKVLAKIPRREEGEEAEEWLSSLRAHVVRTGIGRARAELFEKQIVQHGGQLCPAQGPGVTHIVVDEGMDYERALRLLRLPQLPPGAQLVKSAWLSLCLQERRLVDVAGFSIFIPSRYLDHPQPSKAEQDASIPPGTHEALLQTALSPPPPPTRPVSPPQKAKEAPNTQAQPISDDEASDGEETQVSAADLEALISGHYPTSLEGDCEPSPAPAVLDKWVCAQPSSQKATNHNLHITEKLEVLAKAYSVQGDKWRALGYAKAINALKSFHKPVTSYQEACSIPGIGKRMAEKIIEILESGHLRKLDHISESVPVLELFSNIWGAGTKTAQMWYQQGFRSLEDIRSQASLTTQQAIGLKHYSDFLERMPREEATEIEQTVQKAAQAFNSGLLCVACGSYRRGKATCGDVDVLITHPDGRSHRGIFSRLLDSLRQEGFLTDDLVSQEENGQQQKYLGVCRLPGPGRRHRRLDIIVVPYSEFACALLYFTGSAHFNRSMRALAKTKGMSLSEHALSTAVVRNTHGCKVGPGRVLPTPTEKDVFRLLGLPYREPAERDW

[5] = target: DNA polymerase beta (Rattus norvegicus) (UniProt P06766); experiment: Inhibition of rat DNA polymerase beta at 200 uM; summary of the method: as §2
Homo sapiens [6] = species: Homo sapiens; experiment: Inhibition of human DNA polymerase gamma at 200 uM; summary of the method: as §2
[7] = target: T2, DNA polymerase alpha subunit B (Bos taurus) (UniProt Q58D13); experiment: Inhibition of calf DNA polymerase alpha at 200 uM; summary of the method: as §2
T2 sequence (whole entry): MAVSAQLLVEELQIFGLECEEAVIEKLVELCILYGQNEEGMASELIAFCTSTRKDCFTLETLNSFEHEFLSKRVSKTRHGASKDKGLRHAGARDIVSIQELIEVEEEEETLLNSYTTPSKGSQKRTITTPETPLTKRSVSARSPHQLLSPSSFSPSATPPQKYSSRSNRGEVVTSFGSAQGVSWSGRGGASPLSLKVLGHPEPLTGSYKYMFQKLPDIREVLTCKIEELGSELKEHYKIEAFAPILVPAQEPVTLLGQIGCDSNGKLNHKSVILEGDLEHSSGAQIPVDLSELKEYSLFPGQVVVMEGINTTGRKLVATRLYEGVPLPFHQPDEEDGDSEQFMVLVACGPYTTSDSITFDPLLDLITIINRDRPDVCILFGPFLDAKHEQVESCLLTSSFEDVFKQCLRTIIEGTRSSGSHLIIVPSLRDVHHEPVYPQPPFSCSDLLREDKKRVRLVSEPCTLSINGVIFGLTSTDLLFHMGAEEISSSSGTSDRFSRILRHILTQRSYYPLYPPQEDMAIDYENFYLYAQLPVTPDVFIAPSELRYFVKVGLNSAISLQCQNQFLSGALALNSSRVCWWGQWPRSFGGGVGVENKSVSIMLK

[8] = system: T4 polynucleotide kinase (Bacteriophage T4); experiment: Inhibition of T4 polynucleotide kinase at 200 uM
[9] = target: T3, DNA polymerase kappa (Homo sapiens) (UniProt Q9UBT6); experiment: Inhibition of human DNA polymerase kappa at 200 uM; summary of the method: as §2
T3 sequence (whole entry): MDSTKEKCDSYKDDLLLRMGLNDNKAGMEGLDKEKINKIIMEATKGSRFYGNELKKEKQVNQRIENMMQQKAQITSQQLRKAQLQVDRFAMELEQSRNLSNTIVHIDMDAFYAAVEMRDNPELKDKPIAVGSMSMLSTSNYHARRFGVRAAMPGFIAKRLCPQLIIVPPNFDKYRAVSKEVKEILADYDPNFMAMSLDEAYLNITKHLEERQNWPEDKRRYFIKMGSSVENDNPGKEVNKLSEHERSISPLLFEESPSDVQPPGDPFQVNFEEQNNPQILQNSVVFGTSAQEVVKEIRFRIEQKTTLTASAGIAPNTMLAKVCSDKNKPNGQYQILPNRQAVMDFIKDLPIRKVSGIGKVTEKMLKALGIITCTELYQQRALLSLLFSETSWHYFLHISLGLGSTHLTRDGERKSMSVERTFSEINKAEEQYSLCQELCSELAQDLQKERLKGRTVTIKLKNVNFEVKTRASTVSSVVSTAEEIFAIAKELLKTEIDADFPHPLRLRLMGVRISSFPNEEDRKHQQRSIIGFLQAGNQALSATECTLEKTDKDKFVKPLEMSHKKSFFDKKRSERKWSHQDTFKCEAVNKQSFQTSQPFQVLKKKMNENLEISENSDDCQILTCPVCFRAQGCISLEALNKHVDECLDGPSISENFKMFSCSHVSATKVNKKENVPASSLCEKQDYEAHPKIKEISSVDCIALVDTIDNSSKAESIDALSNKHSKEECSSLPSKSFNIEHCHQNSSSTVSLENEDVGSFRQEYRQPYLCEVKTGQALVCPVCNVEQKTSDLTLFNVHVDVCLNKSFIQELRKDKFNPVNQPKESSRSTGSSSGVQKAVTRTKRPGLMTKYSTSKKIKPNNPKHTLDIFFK

SMILES: C/C(=C\CC[C@H](C)C(=O)O)[C@H]1CC[C@H](C(=O)O)CC1
- Activity (Homo sapiens [1]): inactive
- Activity (Homo sapiens [2]): inactive
- Activity (Drosophila melanogaster): inactive
- Activity (Oryza sativa): Active
- Activity (Homo sapiens [3]): inactive
- Activity [4]: Active
- Activity [5]: inactive
- Activity (Homo sapiens [6]): inactive
- Activity [7]: inactive
- Activity [8]: inactive
- Activity [9]: inactive
